From ChEMBL document CHEMBL1128736, “Synthesis and anti-HIV activity of [AZT]-[TSAO-T] and [AZT]-[HEPT] dimers as potential multifunctional inhibitors of HIV-1 reverse transcriptase” (J Med Chem, 1995)

Tests used:
Assay type in all cases: functional, organism-based
[1] = tested on: Human immunodeficiency virus 1; test: Inhibitory effect against HIV-1 replication in CEM cells.; settings: Human immunodeficiency virus 1, CCRF-CEM
In short: (§1)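 CEM cells (4×10^5/mL; wild-type CEM/0 or thymidine kinase-deficient CEM/TK⁻) infected with HIV-1 or HIV-2 (ROD) at ~100 CCID50/mL, then mixed 1:1 with serial compound dilutions. After 4 days, virus-induced giant cell formation was scored microscopically. EC50 is the concentration inhibiting virus-induced cytopathicity by 50%.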

[2] = tested on: Human immunodeficiency virus 2; test: Inhibitory effect against HIV-2 replication in CEM /TK-(thymidine kinase deficient) cells.; settings: Human immunodeficiency virus 2, CCRF-CEM; in short: as §1
[3] = tested on: Human immunodeficiency virus 2; test: Inhibitory effect against HIV-2 replication in CEM cells.; settings: Human immunodeficiency virus 2, CCRF-CEM; in short: as §1

| SMILES | EC50 [1] [µM] | EC50 [2] [µM] | EC50 [3] [µM] |
| --- | --- | --- | --- |
| Cc1cn([C@@H]2O[C@H](CO[Si](C)(C)C(C)(C)C)[C@@]3(OS(=O)(=O)C=C3N)[C@H]2O[Si](C)(C)C(C)(C)C)c(=O)n(CCCCCn2c(=O)c(C)cn([C@H]3C[C@H](N=[N+]=[N-])[C@@H](CO)O3)c2=O)c1=O | 0.22 | > 100 | > 100 |
| Cc1cn([C@@H]2O[C@H](CO[Si](C)(C)C(C)(C)C)[C@@]3(OS(=O)(=O)C=C3N)[C@H]2O[Si](C)(C)C(C)(C)C)c(=O)n(CCCCCCCn2c(=O)c(C)cn([C@H]3C[C@H](O)[C@@H](CO)O3)c2=O)c1=O | 0.22 | – | > 4 |
| Cc1cn([C@@H]2O[C@H](CO[Si](C)(C)C(C)(C)C)[C@@]3(OS(=O)(=O)C=C3N)[C@H]2O[Si](C)(C)C(C)(C)C)c(=O)n(CCCCn2c(=O)c(C)cn([C@H]3C[C@H](N=[N+]=[N-])[C@@H](CO)O3)c2=O)c1=O | 0.2 | > 100 | > 100 |
| Cc1cn([C@@H]2O[C@H](CO[Si](C)(C)C(C)(C)C)[C@@]3(OS(=O)(=O)C=C3N)[C@H]2O[Si](C)(C)C(C)(C)C)c(=O)n(CCCCCCCCn2c(=O)c(C)cn([C@H]3C[C@H](N=[N+]=[N-])[C@@H](CO)O3)c2=O)c1=O | 1.56 | – | > 100 |
| Cc1cn(C2CC(N=[N+]=[N-])C(CO)O2)c(=O)n(CCCBr)c1=O (stereo not drawn) | > 50 | – | > 50 |
| Cc1cn([C@@H]2O[C@H](CO[Si](C)(C)C(C)(C)C)[C@@]3(OS(=O)(=O)C=C3N)[C@H]2O[Si](C)(C)C(C)(C)C)c(=O)n(CCCn2c(=O)c(C)cn([C@H]3C[C@H](O)[C@@H](CO)O3)c2=O)c1=O | 0.06 | > 4 | > 4 |
| Cc1cn(C2CC(N=[N+]=[N-])C(CO)O2)c(=O)n(CCCCCBr)c1=O (stereo not drawn) | > 50 | > 10 | > 50 |
| Cc1cn([C@H]2C[C@H](O)[C@@H](CO)O2)c(=O)n(CCCCCCCBr)c1=O | > 10 | > 10 | > 10 |
| Cc1cn([C@@H]2O[C@H](CO[Si](C)(C)C(C)(C)C)C3(OS(=O)(=O)C=C3N)[C@H]2O[Si](C)(C)C(C)(C)C)c(=O)[nH]c1=O (stereo partly drawn) | 0.05 | > 6 | > 6 |
| Cc1cn([C@@H]2O[C@H](CO[Si](C)(C)C(C)(C)C)[C@@]3(OS(=O)(=O)C=C3N)[C@H]2O[Si](C)(C)C(C)(C)C)c(=O)n(CCCCCCCCBr)c1=O | > 1 | > 1 | > 1 |
| Cc1cn([C@@H]2O[C@H](CO[Si](C)(C)C(C)(C)C)[C@@]3(OS(=O)(=O)C=C3N)[C@H]2O[Si](C)(C)C(C)(C)C)c(=O)n(CCCBr)c1=O | 0.11 | – | > 100 |
| Cc1cn([C@@H]2O[C@H](CO[Si](C)(C)C(C)(C)C)[C@@]3(OS(=O)(=O)C=C3N)[C@H]2O[Si](C)(C)C(C)(C)C)c(=O)n(CCCCCCn2c(=O)c(C)cn([C@H]3C[C@H](N=[N+]=[N-])[C@@H](CO)O3)c2=O)c1=O | 0.21 | > 100 | > 100 |
| Cc1cn(C2CC(N=[N+]=[N-])C(CO)O2)c(=O)n(CCCCCCCCBr)c1=O (stereo not drawn) | > 8 | > 8 | > 8 |
| Cc1cn([C@@H]2O[C@H](CO[Si](C)(C)C(C)(C)C)[C@@]3(OS(=O)(=O)C=C3N)[C@H]2O[Si](C)(C)C(C)(C)C)c(=O)n(CCCCCCCCCn2c(=O)c(C)cn([C@H]3C[C@H](N=[N+]=[N-])[C@@H](CO)O3)c2=O)c1=O | 15.3 | > 100 | > 100 |
| Cc1cn(C2CC(N=[N+]=[N-])C(CO)O2)c(=O)n(CCCCCCn2c(=O)c(C)c(Sc3ccccc3)n(COCCO)c2=O)c1=O (stereo not drawn) | > 5 | > 5 | > 5 |
| Cc1cn([C@@H]2O[C@H](CO[Si](C)(C)C(C)(C)C)[C@@]3(OS(=O)(=O)C=C3N)[C@H]2O[Si](C)(C)C(C)(C)C)c(=O)n(CCCCCCCn2c(=O)c(C)cn([C@H]3C[C@H](N=[N+]=[N-])[C@@H](CO)O3)c2=O)c1=O | 1.58 | – | > 100 |

| SMILES | EC50 [1] [µM] | EC50 [2] [µM] | EC50 [3] [µM] |
| --- | --- | --- | --- |
| Cc1cn([C@@H]2O[C@H](CO[Si](C)(C)C(C)(C)C)[C@@]3(OS(=O)(=O)C=C3N)[C@H]2O[Si](C)(C)C(C)(C)C)c(=O)n(CCCCCCn2c(=O)c(C)cn([C@H]3C[C@H](O)[C@@H](CO)O3)c2=O)c1=O | 0.55 | – | > 4 |
| Cc1cn(C2CC(N=[N+]=[N-])C(CO)O2)c(=O)n(CCCCCCCCCBr)c1=O (stereo not drawn) | > 8 | > 8 | > 8 |
| Cc1c(Sc2ccccc2)n(COCCO)c(=O)n(CCCCCCBr)c1=O | – | > 8 | – |
| Cc1c(Sc2ccccc2)n(COCCO)c(=O)n(CCCCCCCBr)c1=O | > 8 | > 8 | > 8 |
| Cc1cn([C@H]2C[C@H](O)[C@@H](CO)O2)c(=O)n(CCCCCCCn2c(=O)c(C)c(Sc3ccccc3)n(COCCO)c2=O)c1=O | > 30 | – | > 30 |
| Cc1cn([C@H]2C[C@H](O)[C@@H](CO)O2)c(=O)[nH]c1=O [DOXRIBTIMINE] | > 40 | > 40 | > 40 |
| Cc1cn([C@H]2C[C@H](O)[C@@H](CO)O2)c(=O)n(CCCCCCn2c(=O)c(C)c(Sc3ccccc3)n(COCCO)c2=O)c1=O | 79 | – | > 30 |
| Cc1cn(C2CC(N=[N+]=[N-])C(CO)O2)c(=O)n(CCCCCCCn2c(=O)c(C)c(Sc3ccccc3)n(COCCO)c2=O)c1=O (stereo not drawn) | > 5 | – | > 5 |
| Cc1cn([C@@H]2O[C@H](CO[Si](C)(C)C(C)(C)C)[C@@]3(OS(=O)(=O)C=C3N)[C@H]2O[Si](C)(C)C(C)(C)C)c(=O)n(CCCCCCCBr)c1=O | 0.79 | > 5 | > 1 |
| Cc1cn([C@H]2C[C@H](N=[N+]=[N-])[C@@H](CO)O2)c(=O)[nH]c1=O [ZIDOVUDINE] | 0.011 | > 35 | 0.011 |
| Cc1cn([C@@H]2O[C@H](CO[Si](C)(C)C(C)(C)C)[C@@]3(OS(=O)(=O)C=C3N)[C@H]2O[Si](C)(C)C(C)(C)C)c(=O)n(CCCn2c(=O)c(C)cn([C@H]3C[C@H](N=[N+]=[N-])[C@@H](CO)O3)c2=O)c1=O | 0.1 | > 100 | > 100 |
| Cc1cn(C2CC(N=[N+]=[N-])C(CO)O2)c(=O)n(CCCCCCBr)c1=O (stereo not drawn) | – | > 45 | – |
| Cc1cn([C@@H]2O[C@H](CO[Si](C)(C)C(C)(C)C)[C@@]3(OS(=O)(=O)C=C3N)[C@H]2O[Si](C)(C)C(C)(C)C)c(=O)n(CCCCCCCCCBr)c1=O | > 1 | > 1 | > 1 |
| Cc1c(Sc2ccccc2)n(COCCO)c(=O)[nH]c1=O [HEPT] | – | > 100 | > 100 |
| Cc1cn([C@@H]2O[C@H](CO[Si](C)(C)C(C)(C)C)[C@@]3(OS(=O)(=O)C=C3N)[C@H]2O[Si](C)(C)C(C)(C)C)c(=O)n(CCCCCCBr)c1=O | 0.47 | – | > 25 |
